Screening data from PubChem BioAssay.
An excerpt weighted towards active compounds, which were near 3.5% of everything screened.
RGS4 inh: RGS4 inhibitors, primary screen, cell-based, HEK293 M3R inducible RGS4, calcium flux | Regulator of G-protein signaling 4 (Homo sapiens), P49798 | Fluo-4 calcium flux; hits give high values; triggered by carbachol at its EC20 | B-score at 10 µM | 310,000 tested, 0.45% active | AID 463165, 2010;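 active = B-score, a plate-corrected calcium signal, over three deviations above library mean, with baseline fluorescence within five deviations of library mean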;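 note: RGS4 expression induced by doxycycline in cells with stable M3 receptor; B-score is computed from the integrated fluorescence ratio over baseline after carbachol; higher B-score means a larger calcium signal and so more RGS4 inhibition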
Target sequence (P49798 whole entry, looked up): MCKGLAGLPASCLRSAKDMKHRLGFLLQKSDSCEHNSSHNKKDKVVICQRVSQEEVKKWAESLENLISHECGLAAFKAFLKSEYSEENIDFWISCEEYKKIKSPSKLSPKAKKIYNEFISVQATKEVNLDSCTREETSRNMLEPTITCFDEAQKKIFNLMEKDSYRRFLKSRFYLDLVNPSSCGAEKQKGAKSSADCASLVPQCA
MrgX1 PAM: positive allosteric modulators of MrgX1, primary screen, HEK293 cells, Fluo-4 calcium flux. Mas-related G-protein coupled receptor member X1 (Homo sapiens), Q96LB2. FDSS; hits give high values. B-score at 10 µM. 310,000 tested, 0.63% active;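 active = plate-corrected calcium response at least 3 library SD above typical, normal starting fluorescence, not activating the receptor alone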;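 note: compound read alongside a low EC10 to EC30 dose of BAM8-22 agonist; peak minus trough fluorescence over baseline measured at the second addition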
Target sequence (Q96LB2 whole entry, looked up): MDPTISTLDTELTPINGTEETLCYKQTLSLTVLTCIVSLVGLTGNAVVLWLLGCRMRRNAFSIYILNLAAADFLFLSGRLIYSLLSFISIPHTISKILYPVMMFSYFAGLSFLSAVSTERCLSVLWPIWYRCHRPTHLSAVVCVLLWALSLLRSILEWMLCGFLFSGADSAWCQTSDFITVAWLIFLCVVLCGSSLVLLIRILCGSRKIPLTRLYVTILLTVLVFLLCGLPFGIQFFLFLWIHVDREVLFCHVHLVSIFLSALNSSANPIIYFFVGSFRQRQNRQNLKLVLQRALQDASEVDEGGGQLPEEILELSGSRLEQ
RGS4 pot: RGS4 potentiators or activators, primary screen, cell-based, HEK293 M3R inducible RGS4, calcium flux | carbachol calcium flux Fluo4; hits give low values | B-score at 10 µM | 310,000 tested, 0.92% active;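 active = B-score of the integrated calcium signal more than 4 SD below the library mean, with starting fluorescence not abnormally high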;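 note: negative B-score means reduced calcium response which marks RGS4 activation or potentiation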
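Assay system: HEK293 FlpIn-TREx cells, stable M3R, doxycycline-inducible RGS4 / Probe or stimulus: carbachol, ECmax concentration / Times: overnight RGS4 induction, 30 min dye load 37 °C, 20 min compound RT / Signal: kinetic calcium fluorescence imaging with Fluo4-AM dye, 2 µM / Measure: Agonist-evoked peak-minus-minimum fluorescence over baseline, integrated ratio, B score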
MrgX1 antag: antagonists of human MrgX1 receptor, primary screen, HEK293 cells, Fluo-4 calcium flux; Mas-related G-protein coupled receptor member X1 (Homo sapiens), Q96LB2; BAM8-22 antagonism; hits give low values; B-score at 10 µM; 310,000 tested, 1.3% active; AID 588676, 2011;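 active = calcium-response B-score plate-corrected more than 3 library SD below zero, starting fluorescence within 5 deviations, no agonist response on first addition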;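 note: peak minus trough fluorescence over baseline after final BAM8-22 challenge near maximal dose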
MrgX1 agonist: agonists of human MrgX1 receptor, primary screen, HEK293 cells, Fluo-4 calcium flux. Fluo-4 calcium fluorescence, agonist mode; hits give high values. 310,000 tested, 0.44% active. B-score at 10 µM. AID 588627, 2011;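 active = calcium response B-score plate-corrected fluorescence ratio at least 3 library SD, with starting fluorescence B-score inside 5 SD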
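Test system: HEK293 cells stably expressing human MrgX1 receptor; amount: 15,000 cells per well; doses: compound delivered in addition one of three; times: overnight plating before 1 h dye loading; detection: Fluo-4 NW calcium-flux fluorescence, kinetic read; read-out basis: B-scored fluorescence response ratio; controls: positive and negative controls per plate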
RGS4 block valid: enhanced carbachol calcium response, M3R/RGS4 cells, RGS4 inhibitor project, cell-based, validation screen, HEK293 M3R/RGS4, calcium flux | shares compounds with RGS4 inh | 1,700 tested, 65% active | AID 492999, 2010 | carbachol calcium Fluo-4 fluorescence; carbachol added at its EC20; 0 = buffer wells, 100 = carbachol control | calcium response, % at 10 µM;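 active = duplicate-averaged calcium response above the buffer-only control mean plus 5 SD of those controls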;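 note: integrated fluorescence ratio F max minus min over baseline F0; higher response in RGS4-induced cells means RGS4 inhibition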
M3R Ca ctr: carbachol calcium response in non-induced M3R cells, confirmation, counter-screen for RGS4 inhibitor project, cell-based, HEK293 M3R; shares compounds with RGS4 inh; activity (percent), % at 10 µM; 1,900 tested, 20% active; AID 493000, 2010; carbachol calcium Fluo-4; submaximal (EC20) carbachol stimulus; buffer wells 0%, carbachol control wells 100%; call rule not given here;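 note: RGS4 induction absent so cells express M3R without RGS4; higher means more calcium signal and flags a non-specific hit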
M3R basal Ca ctr: second RGS4 inhibitor counter-screen in uninduced cells lacking carbachol; shares compounds with RGS4 inh; HEK293 M3R/RGS4 non-induced, Fluo-4 calcium, no carbachol; normalised: buffer wells 0%, carbachol wells 100%; calcium response (agonist-mode artifact), % at 10 µM; 1,900 tested, 22% active; AID 493001;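 active = duplicate-averaged calcium rise in uninduced cells above buffer wells' mean plus 5 SD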
* hit, by the source's call.

Screening COc1ccccc1C(=O)Nc1ccc2nc3n(c(=O)c2c1)CCCC3 returned RGS4 inh inactive, MrgX1 PAM inactive, RGS4 pot inactive, MrgX1 antag inactive and MrgX1 agonist inactive.
`COC(=O)C1=[N+]([O-])OC(C(=O)OC)C1c1c[nH]c2ccccc12` (stereo not given) gave RGS4 inh inactive, MrgX1 PAM inactive, RGS4 pot inactive, MrgX1 antag inactive and MrgX1 agonist inactive.
Screening COc1ccc(/C=N/n2cnn(Cc3ccccc3Cl)c2=S)cc1 returned RGS4 inh inactive, MrgX1 PAM inactive, RGS4 pot inactive, MrgX1 antag inactive and MrgX1 agonist inactive.
COc1cc(/C=C/C(=O)O)cc(S(=O)(=O)Nc2ccc(F)cc2)c1OC was read as RGS4 inh inactive, MrgX1 PAM inactive, RGS4 pot inactive, MrgX1 antag inactive and MrgX1 agonist inactive.
For NC(=O)c1sc(-c2ccsc2)cc1NS(=O)(=O)c1ccc(C(F)(F)F)cc1 the results were RGS4 inh inactive, MrgX1 PAM inactive, RGS4 pot inactive, MrgX1 antag inactive and MrgX1 agonist inactive.
Cn1c(=O)c(=O)n(C)c2cc(N3CCOCC3)c(NS(=O)(=O)c3ccc(F)c(Cl)c3)cc21 was read as RGS4 inh inactive, MrgX1 PAM inactive, RGS4 pot inactive, MrgX1 antag inactive and MrgX1 agonist inactive.
`N#CCSc1nc2ccccc2c(=O)n1C1CCCCC1` gave RGS4 inh inactive, MrgX1 PAM inactive, RGS4 pot inactive, MrgX1 antag inactive and MrgX1 agonist inactive.
COC(=O)c1ccc(N2NC(=O)/C(=C/c3ccc(OC)c(OC)c3)C2=O)cc1 was read as RGS4 inh 6.18*, MrgX1 PAM inactive, RGS4 pot inactive, MrgX1 antag inactive, MrgX1 agonist inactive, RGS4 block valid 19.5%*, M3R Ca ctr 40.5%* and M3R basal Ca ctr inactive.
CCOC(=O)c1ncn2c1C(=O)OC2(C)C was read as RGS4 inh inactive, MrgX1 PAM inactive, RGS4 pot inactive, MrgX1 antag inactive and MrgX1 agonist inactive.
C/C(=N\N=C(/N)SC1CC(=O)N(c2ccc(Cl)cc2)C1=O)c1cccs1 (stereo not given) was read as RGS4 inh 8.72*, MrgX1 PAM inactive, RGS4 pot inactive, MrgX1 antag inactive, MrgX1 agonist inactive, RGS4 block valid 5.0%*, M3R Ca ctr 40.0%* and M3R basal Ca ctr inactive.
Screening CCOC(=O)c1c(-c2cccs2)csc1NC(C)=O returned RGS4 inh inactive, MrgX1 PAM inactive, RGS4 pot inactive, MrgX1 antag inactive and MrgX1 agonist inactive.
`CCCCC1=CC2=C(c3ccco3)C(=O)C(C)(OC(=O)c3ccc(OC)cc3)C(=O)C2=CN1CCCOC(C)C` (stereo not given) gave RGS4 inh inactive, MrgX1 PAM inactive, RGS4 pot inactive, MrgX1 antag inactive, MrgX1 agonist inactive, RGS4 block valid inactive, M3R Ca ctr inactive and M3R basal Ca ctr inactive.
For CC1CCCCN1Cc1c(O)ccc2c(=O)c(-c3nc4ccccc4s3)c(N)oc12 (stereo not given) the results were RGS4 inh 11.5*, MrgX1 PAM inactive, RGS4 pot inactive, MrgX1 antag inactive, MrgX1 agonist inactive, RGS4 block valid 10.5%*, M3R Ca ctr inactive and M3R basal Ca ctr inactive.
CC(=O)Nc1ccc(-c2nnc(SCC(=O)Nc3ccc4c(c3)oc3ccccc34)n2C)cc1 was read as RGS4 inh inactive, MrgX1 PAM inactive, RGS4 pot inactive, MrgX1 antag inactive, MrgX1 agonist inactive, M3R Ca ctr inactive and M3R basal Ca ctr 16.0%*.
Screening CC(C)C[C@H](NC(=O)N1CC(=O)Nc2ccccc21)C(=O)N1CCC(C(=O)O)CC1 returned RGS4 inh inactive, MrgX1 PAM inactive, RGS4 pot inactive, MrgX1 antag inactive and MrgX1 agonist inactive.
`N=C1/C(=C\c2ccc(OC(=O)c3ccco3)cc2)C(=O)N=C2SC(N3CCCCC3)=NN12` gave RGS4 inh inactive, MrgX1 PAM inactive, RGS4 pot inactive, MrgX1 antag inactive and MrgX1 agonist inactive.
C=CCN1C=C2C(=O)C(C)(OC(=O)c3ccco3)C(=O)C(C=C)=C2C=C1C1CC1 (stereo not given) was read as RGS4 inh inactive, MrgX1 PAM inactive, RGS4 pot inactive, MrgX1 antag inactive and MrgX1 agonist inactive.
O=C1/C(=C/c2ccccc2F)SC(=S)N1CC(=O)N1CCCCC1c1cccnc1 (stereo not given) was read as RGS4 inh inactive, MrgX1 PAM inactive, RGS4 pot inactive, MrgX1 antag inactive and MrgX1 agonist inactive.
Cc1ccc(C2CC(c3cccs3)=NN2S(=O)(=O)c2ccc(C)cc2)cc1 (stereo not given) was read as RGS4 inh inactive, MrgX1 PAM inactive, RGS4 pot inactive, MrgX1 antag inactive, MrgX1 agonist inactive, M3R Ca ctr inactive and M3R basal Ca ctr 31.5%*.
For Fc1ccc(Br)cc1C1C=C(c2ccc(Br)cc2)Nc2ncnn21 (stereo not given) the results were RGS4 inh inactive, MrgX1 PAM inactive, RGS4 pot inactive, MrgX1 antag inactive and MrgX1 agonist inactive.
`O=C(Cc1ccccc1)NC(NC(=O)Cc1ccccc1)c1cccc([N+](=O)[O-])c1` gave RGS4 inh inactive, MrgX1 PAM inactive, RGS4 pot inactive, MrgX1 antag inactive and MrgX1 agonist inactive.
